Experimental data: paper PMC4308698 (Scientific Reports, 2015)
Entries after “also recorded” stand apart in the source; their conditions may differ.

Columns and labels:
AlinCSP4 [1] = molecular target: T1, AlinCSP4 (Adelphocoris lineolatus, UniProt K9J9S0); test: Fluorescence competitive binding assay with 1-NPN as probe, recombinant AlinCSP4; details: for binding to AlinCSP4 (in words): competitive binding with 1-NPN
T1 sequence (K9J9S0 20-127): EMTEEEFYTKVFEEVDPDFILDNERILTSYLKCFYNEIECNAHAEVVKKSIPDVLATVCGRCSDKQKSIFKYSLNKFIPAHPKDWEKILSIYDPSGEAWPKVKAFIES
Method in brief: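 Refolded, His-tag-cleaved recombinant protein at 2 μM and 1-NPN at 2 μM in Tris-HCl pH 7.4 were titrated with 1 mM competitor stock to 2–30 μM final, at 25°C. Excitation was 337 nm, with emission read at 390–460 nm. IC50 is the competitor level that halves 1-NPN fluorescence, and Ki = IC50/(1+[1-NPN]/K1-NPN). IC50 <20 μM was taken as good binding; Ki was not calculated when IC50 >30 μM.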

AlinCSP4 [2] = molecular target: T1, AlinCSP4; test: Binding of fluorescent probe 1-NPN to recombinant AlinCSP4
Method in brief: (§1)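 Recombinant mature protein (E. coli BL21(DE3), pET30a(+)) was refolded from inclusion bodies, purified by two rounds of Ni affinity, and had the His-tag removed with enterokinase. 2 μM protein in 50 mM Tris-HCl pH 7.4 was titrated with 1 mM 1-NPN in methanol (stock) to 1–16 μM final, at 25°C. Excitation was 337 nm; emission peak was read at 390–460 nm. Analysis assumed 1:1 stoichiometry with fully active protein, using a Scatchard plot.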

AlinCSP5 = molecular target: T2, AlinCSP5 (Adelphocoris lineolatus, UniProt K9J9X7); test: Binding of fluorescent probe 1-NPN to recombinant AlinCSP5
T2 sequence (K9J9X7 22-127): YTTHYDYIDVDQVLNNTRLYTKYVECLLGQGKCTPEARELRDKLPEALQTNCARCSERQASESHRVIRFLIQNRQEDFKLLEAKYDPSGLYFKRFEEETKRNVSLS
Method in brief: as §1

AlinCSP6 = molecular target: T3, AlinCSP6 (Adelphocoris lineolatus, UniProt K9J9R7); test: Binding of fluorescent probe 1-NPN to recombinant AlinCSP6
T3 sequence (K9J9R7 20-132): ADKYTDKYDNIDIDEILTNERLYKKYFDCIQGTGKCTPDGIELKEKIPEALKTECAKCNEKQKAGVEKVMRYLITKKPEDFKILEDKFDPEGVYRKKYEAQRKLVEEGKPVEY
Method in brief: as §1

[3] = test system: antennae of female and male adults of A. lineolatus; test: Electroantennogram; set-up: species or system Adelphocoris lineolatus; details: 0.01%, 0.1%, 1%, 10% v/v, normalized to 10% 3-hexanone
Method in brief: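 Antennae were excised from newly emerged lab-reared adults (green beans and 10% honey, 14L:10D, 29±1°C) and mounted between two electrodes with electrode gel. A 10 μL aliquot per dose was delivered in an air stream of 10 ml/sec, and signals were recorded for 5 s from 1 s before the stimulus. Paraffin oil served as control. Six antennae per sex were tested per compound, given as normalized mean ± SE and compared by one-way ANOVA (α=0.05).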

[4] = test system: antennae of female and male adults of A. lineolatus; details: exceptions at 10% level; cited from earlier work
[5] = test system: female adults of A. lineolatus; details: plant volatile emitted by Bt cotton plants; cited from earlier work
AlinCSP1 = details: cited from earlier work

| IC50 (AlinCSP4 [1]) [µM] | Compound | also measured |
| --- | --- | --- |
| 5.83 ± 0.44 | CCCCCCCCCOC(C)=O [Nonyl acetate] |  |
|  | c1ccc(Nc2cccc3ccccc23)cc1 [Ligand 1-NPN, N-phenyl-1-naphthylamine] | Kd (AlinCSP4 [2]): 2.8 ± 0.4 µM; Kd (AlinCSP5): 4.2 ± 0.5 µM; Kd (AlinCSP6): 8.3 ± 1.8 µM |
| 21.7 ± 0.88 | CC/C=C\CCO [cis-3-Hexen-1-ol] |  |
| 20.2 ± 2.62 | CC(=O)CCC=C(C)C [6-Methyl-5-hepten-2-one] |  |
| 27.3 ± 0.6 | CCCCCC(C)=O [Ligand 2-Heptanone, 2-Heptanone] |  |
| 10.5 ± 2.11 | CCCCCC=O [Hexanal] |  |
| > 30 | C=C1CCC2CC1C2(C)C (stereo not drawn) [β-Pinene] | binding to AlinCSP4 (in words) (AlinCSP4 [1]): no binding |
| 10.6 ± 0.75 | Cc1ccc(C=O)cc1C [3,4-Dimethyl-benzaldehyde] |  |
| 11 ± 2.09 | CCC/C=C/COC(=O)CCC [trans-2-hexenyl butyrate] | EAG response (in words) [3]: more sensitive EAG responses |
| 2 ± 0.17 | C=CC(C)(O)CCC=C(C)CCC=C(C)C (mixture of isomers) [Nerolidol] | EAG response of terpenoids (in words) [4]: good EAG responses |
| 9.22 ± 1.77 | CCCCCCOC(=O)CCC [Hexyl butyrate] | EAG response (in words) [3]: more sensitive EAG responses |
| 21.1 ± 0.51 | CCCCOC(=O)CCC [Butyl butyrate] |  |
| 25.7 ± 0.53 | CCCCC(C)=O [Ligand 2-Hexanone, 2-Hexanone] |  |
| 9.81 ± 1.55 | CCCC(=O)OCC [Ethyl butyrate] |  |
| 11.4 ± 0.47 | CCCCCCC=O [Heptanal] |  |
| 13 ± 1.43 | CCCCCCCCC=O [Nonanal] |  |
| 24.2 ± 0.84 | CCCC(=O)CC [Ligand 3-Hexanone, 3-Hexanone] | attraction of female adults (in words) [5]: strongly attract |

| IC50 (AlinCSP4 [1]) [µM] | Compound | also measured |
| --- | --- | --- |
| 10.1 ± 1.24 | CC(=O)/C=C/C1=C(C)CCCC1(C)C [β-Ionone] |  |
| 2.36 ± 0.21 | CCCCCCOC(=O)CCCCC [Hexyl hexanoate] |  |
|  | C=C(C)[C@H]1CC=C(C)CC1 [Limonene] | binding to AlinCSP4 (in words) (AlinCSP4 [1]): no binding; EAG response of terpenoids (in words) [4]: good EAG responses |
| > 30 | CC/C=C\CCOC(C)=O [cis-3-hexenyl acetate] | binding to AlinCSP4 (in words) (AlinCSP4 [1]): no binding; also recorded: no or very weak binding; binding affinity to AlinCSP1 (in words) (AlinCSP1): very good binding affinity |
|  | C=C/C(C)=C/CC=C(C)C [trans-β-Ocimene, trans -β-Ocimene] | binding to AlinCSP4 (in words) (AlinCSP4 [1]): no binding |
| 10.9 ± 0.86 | CCCCCCCC=O [Octanal] |  |
| 12.5 ± 0.88 | CCCCCCO [Ligand 1-Hexanol, 1-Hexanol] |  |
| > 30 | CC1=CC[C@H](C(C)C)C=C1 [α-Phellandrene] | binding to AlinCSP4 (in words) (AlinCSP4 [1]): no binding; EAG response of terpenoids (in words) [4]: good EAG responses |
| 25.2 ± 2.39 | CCCCCCC(C)=O [Ligand 2-Octanone, 2-Octanone] |  |
| 7.13 ± 1.29 | CCCCCCCCCCC [Undecane] |  |
| 20.1 ± 0.81 | C=CC(=C)CCC=C(C)C [Myrcene] |  |
| 27.5 ± 1.73 | CC(=O)c1ccccc1 [Acetophenone] |  |
| 2.26 ± 0.26 | C=C1CC/C=C(\C)CC[C@@H]2[C@@H]1CC2(C)C [β-Caryophyllene] |  |
| 9.63 ± 0.3 | CCCCC(C)O (stereo not drawn) [Ligand 2-Hexanol, 2-Hexanol] |  |
| 23.3 ± 1.6 | c1ccc2[nH]ccc2c1 [Indole] |  |
|  | (+)-α-Pinene | binding to AlinCSP4 (in words) (AlinCSP4 [1]): no binding |

| Compound | IC50 (AlinCSP4 [1]) [µM] | also measured |
| --- | --- | --- |
| CCC/C=C/C=O [trans-2-Hexenal] | 16.3 ± 0.51 |  |
| COC(=O)c1ccccc1O [Methyl salicylate] | 12.7 ± 2.01 |  |
| O=Cc1ccccc1 [Benzaldehyde] | 14.3 ± 1.86 |  |
